Data reported in ChEMBL document CHEMBL2321739, “Discovery of a novel small molecule inhibitor targeting the frataxin/ubiquitin interaction via structure-based virtual screening and bioassays” (J Med Chem, 2013).
Positions count from the first letter of the chain named. Active and inactive are the calls of the source. The calls are words filed in the database; no cut-off is given here. Peptide text beside a SMILES is read from it. * marks the point of attachment. Cbz = O=C(OCc1ccccc1)*

Legend:
[1] = (§1) Inhibition of human His-tagged Frataxin/GST-tagged mono ubiquitin interaction expressed in human Calu6 cells after 3 days by GST pull down-based Western blot analysis; assay type: cell-based; conditions: calu-6
Summary of the method: (§2)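 Calu-6 cells transfected with His-frataxin or His-K147R. From 24 h post-transfection, cells received 10 µM MG132 for 18 h, or compound for 3 days with MG132 added for the last 18 h. Lysate (500 µg) pulled down with 5 µg GST-monoUb or GST on GSH-sepharose, 4 h at 4 °C, pH 7.5 buffer. Eluates blotted with anti-His and quantified by densitometry as % of control. IC50 obtained by four-parameter logistic fit; at least three independent experiments.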

Calu-6 [2] = test: as §1; assay type: cell-based; summary of the method: as §2
[3] = target: T1, Frataxin, mitochondrial (Homo sapiens) (UniProt Q16595); test: Binding affinity to recombinant His-tagged frataxin (unknown origin) at 1 uM at 37 degC by UF-LC/MS analysis relative to control
T1 sequence (whole entry): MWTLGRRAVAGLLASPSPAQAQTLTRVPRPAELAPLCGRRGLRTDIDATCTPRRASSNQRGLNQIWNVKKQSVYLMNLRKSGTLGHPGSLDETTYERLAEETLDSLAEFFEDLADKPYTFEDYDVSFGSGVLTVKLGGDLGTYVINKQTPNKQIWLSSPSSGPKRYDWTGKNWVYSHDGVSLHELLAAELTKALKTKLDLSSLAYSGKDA
Summary of the method: (§3)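 His-frataxin recombinant protein (E. coli-expressed, Ni-NTA purified), 1 µM, incubated with ligand at 1 µM in 100 mM Tris-HCl pH 7.5, 50 mM KCl, 5 mM MgCl2, DMSO ≤2%, for 60 min at 25 or 37 °C. Unbound ligand removed by ultrafiltration and washing. Bound ligand dissociated in methanol and quantified by LC/MS (ESI positive). Ratio of peak area with active vs heat-denatured (90 °C, 1 h) protein. Duplicate assays, each analyzed twice.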

[4] = target: T1, Frataxin, mitochondrial (Homo sapiens); test: Binding affinity to recombinant His-tagged frataxin (unknown origin) at 1 uM at 25 degC by UF-LC/MS analysis relative to control; summary of the method: as §3
Calu-6 [5] = test: Inhibition of human His-tagged Frataxin/Ubiquitin interaction expressed in human Calu6 cells assessed as increase in mature frataxin (81-210) level at 50 uM after 3 days by Western blotting analysis; assay type: cell-based
Summary of the method: (§4)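 Calu-6 cells (DMEM with glutamax, 10% FBS) transiently transfected with His-frataxin. From 24 h post-transfection, treated with 10 µM proteasome inhibitor for 18 h or 50 µM compound for 3 days. Extracts (50 µg) resolved on 15% SDS gels and immunoblotted with anti-frataxin using ECL detection. Band levels quantified by PhosphorImager and normalized to tubulin. Three independent experiments.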

Calu-6 [6] = test: Inhibition of recombinant His-tagged Frataxin (unknown origin)/GST-tagged mono ubiquitin interaction expressed in human Calu6 cells assessed as presence of frataxin signal at 10 uM after 18 hrs by GST pull down-based Western blotting analysis; assay type: cell-based; summary of the method: as §2
[7] = system: T2, Frataxin, mitochondrial (Homo sapiens), Q16595 [K147R]; test: Inhibition of recombinant GST-tagged mono ubiquitin/His-tagged Frataxin K147R mutant (unknown origin) interaction expressed in human Calu6 cells assessed as presence of frataxin signal at 10 uM after 18 hrs by GST pull down-based Western blotting analysis; assay type: cell-based; conditions: Calu-6; summary of the method: as §2
T2 sequence (whole entry): T1 sequence (whole entry) with K147R

Calu-6 [8] = test: Inhibition of His-tagged Frataxin (unknown origin)/HA-tagged Ubiquitin interaction expressed in human Calu6 cells assessed as accumulation of monoUB-tagged frataxin (1-210) precursor at 10 uM after 18 hrs by immunoprecipitation assay; assay type: cell-based
Summary of the method: (§5)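 Calu-6 cells cotransfected with His-frataxin and HA-Ub, then treated with 10 µM MG132 for 18 h starting 24 h after transfection. Frataxin immunoprecipitated from 1.5 mg extract using anti-frataxin on protein A/G beads (4 °C, 12 h). Precipitates run on 12% SDS-PAGE and blotted with anti-Ub. Three independent experiments.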

Calu-6 [9] = test: Inhibition of His6-tagged Frataxin (unknown origin)/HA-tagged Ubiquitin interaction expressed in human Calu6 cells assessed as accumulation of frataxin at 10 uM after 18 hrs by immunoprecipitation assay; assay type: cell-based; summary of the method: as §5
Calu-6 [10] = test: Inhibition of His-tagged Frataxin (unknown origin)/Ubiquitin interaction expressed in human Calu6 cells assessed as increase in frataxin (1-210) precursor level at 10 uM after 18 hrs by Western blotting analysis; assay type: cell-based; summary of the method: as §4
Calu-6 [11] = test: Cytotoxicity against human Calu6 cells assessed as cell viability up to 100 uM; assay type: cell-based

Structure (SMILES) | IC50 [1] [µM] | inhibition (Calu-6 [2]) | other results
COc1cccc(C(c2cc3c(cc2O)OCO3)N2CCOCC2)c1O (stereo not drawn) | 29 | Dose-dependent effect | 
Oc1ccccc1C(c1cc2c(cc1O)OCO2)N1CCOCC1 (stereo not drawn) | 80 | Dose-dependent effect | 
COc1cccc(C(c2cc3c(cc2O)OCO3)N2CCOCC2)c1OC (single isomer, unassigned; (+)) [listing 1 of 2 here] |  | Dose-dependent effect | fold change (FC) [3]: 3.32; fold change (FC) [4]: 3.7; inhibition (Calu-6 [5]): Active
Oc1cc2c(cc1C(c1ccc(F)cc1)N1CCOCC1)OCO2 (stereo not drawn) | 67 | Dose-dependent effect | 
COc1ccc(C(c2cc3c(cc2O)OCO3)N2CCCCC2)cc1 (stereo not drawn) | 82 | Dose-dependent effect | 
COc1ccc(C(c2cc3c(cc2O)OCO3)N2CCOCC2)cc1 (stereo not drawn) | 65 | Dose-dependent effect | 
Oc1cc2c(cc1C(c1ccc3c(c1)OCO3)N1CCOCC1)OCO2 (stereo not drawn) | 70 | Dose-dependent effect | 
CC(C)C[C@@H](C=O)NC(=O)[C@H](CC(C)C)NC(=O)[C@H](CC(C)C)NC(=O)OCc1ccccc1 (Cbz-Leu-Leu-Leu-aldehyde) |  |  | inhibition (Calu-6 [6]): Active; inhibition [7]: inactive; inhibition (Calu-6 [8]): Active; inhibition (Calu-6 [9]): Active; inhibition (Calu-6 [10]): Active
COc1ccc(C(c2cc3c(cc2O)OCO3)N2CCOCC2)c(OC)c1 (stereo not drawn) | 44 | Dose-dependent effect | 
COc1ccc(C(c2cc3c(cc2O)OCO3)N2CCOCC2)cc1OC (stereo not drawn) | 20 | Dose-dependent effect | 
COc1cccc(C(c2cc3c(cc2O)OCO3)N2CCOCC2)c1OC (single isomer, unassigned; (+)) [listing 2 of 2 here] | 45 |  | Activity (Calu-6 [11]): Non-toxic
CC(C)C[C@H](NC(=O)[C@H](Cc1ccccc1)NC(=O)c1cnccn1)B(O)O |  |  | inhibition (Calu-6 [10]): Active
CN(C)c1ccc(C(c2cc3c(cc2O)OCO3)N2CCOCC2)cc1 (stereo not drawn) | 81 | Dose-dependent effect | 
COc1cccc(C(c2cc3c(cc2O)OCO3)N2CCOCC2)c1OC (single isomer, unassigned; (-)) |  |  | inhibition (Calu-6 [5]): inactive
COc1cc(OC)c(C(c2cc3c(cc2O)OCO3)N2CCOCC2)c(OC)c1 (stereo not drawn) | 53 | Dose-dependent effect | 
Oc1cc2c(cc1C(c1ccc(Cl)cc1)N1CCOCC1)OCO2 (stereo not drawn) | 68 | Dose-dependent effect | 
COc1cccc(C(c2cc3c(cc2O)OCO3)N2CCOCC2)c1OC (racemic) |  |  | inhibition (Calu-6 [5]): Active
COc1ccc(C(c2cc3c(cc2O)OCO3)N2CCCC2)cc1 (stereo not drawn) | 97 | Dose-dependent effect | 
